Assay results reported in ChEMBL document CHEMBL2150998, “Antibiotic and antimalarial quinones from fungus-growing ant-associated Pseudonocardia sp” (J Nat Prod, 2012).
≈ marks a conversion by molar mass, not a printed value.

Key:
Saccharomyces cerevisiae = experiment: Antifungal activity against Saccharomyces cerevisiae after 24 hrs; type: functional
Procedure, shortened: (§1)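 Overnight cultures at 30 °C in LB (E. coli, B. subtilis) or YPD (C. albicans, S. cerevisiae) were diluted to OD600 0.01. Compounds came from 5 mg/mL DMSO stocks, 2-fold serially diluted, at final 50 to 0.1 μg/mL. Growth ran 24 h at 30 °C with OD600 read-out. MIC was the lowest concentration giving <5% of maximum OD600. Assays were run in duplicate, with dynemicin A as positive control.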

Escherichia coli = experiment: Antibacterial activity against Escherichia coli K12 after 24 hrs; type: functional; conditions: K-12, 24 h; procedure, shortened: as §1
Plasmodium berghei = experiment: Antiplasmodial activity against luciferase-expressing sporozoite of Plasmodium berghei ANKA infected in human HepG2 cells assessed as reduction of parasite load after 2 days; type: functional, organism-based; conditions: HepG2, 48 h
Procedure, shortened: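 HepG2 cells (15 000/well, 384-well) were infected with 4000 luciferase-expressing P. berghei ANKA sporozoites, taken from infected Anopheles stephensi, with compounds in triplicate. Final DMSO was 1%, compounds 0–50 μg/mL, 2 days at 37 °C. Parasite load was read by Bright-Glo luminescence. IC50 came from a standard inhibition dose–response fit, mean of two independent experiments. Atovaquone was the positive control.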

Candida albicans = experiment: Antifungal activity against Candida albicans after 24 hrs; type: functional; procedure, shortened: as §1
HepG2 = experiment: Cytotoxicity against human HepG2 cells after 2 days by CellTiter-Glo assay; type: cell-based; conditions: HepG2, 48 h
Procedure, shortened: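 HepG2 hepatoma cells were kept in DMEM with 10% FBS and 1% antibiotic–antimycotic (37 °C, 5% CO2). 15 000 cells/well were exposed in triplicate to compounds at 0–50 μg/mL with 1% DMSO final, 2 days at 37 °C. Viability was read by CellTiter-Glo luminescence. IC50 came from a standard inhibition dose–response fit, mean of two independent experiments.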

Bacillus subtilis = experiment: Antibacterial activity against Bacillus subtilis 3610 after 24 hrs; type: functional; conditions: subsp. subtilis str. NCIB 3610, 24 h; procedure, shortened: as §1

| Compound | MIC (Saccharomyces cerevisiae) | MIC (Escherichia coli) | IC50 (Plasmodium berghei) | MIC (Candida albicans) | IC50 (HepG2) | MIC (Bacillus subtilis) |
| --- | --- | --- | --- | --- | --- | --- |
| COc1cccc2c1C(=O)c1ccc3cc(C)cc(O)c3c1C2=O | > 50 µg/mL | > 50 µg/mL | 3 µM | > 50 µg/mL | 36.1 µM | 3.13 µg/mL (≈ 9.83 µM) |
| COc1cccc2c1C(=O)c1ccc3cc(C)c(O[C@@H]4O[C@H](C(=O)O)[C@@H](O)[C@H](O)[C@H]4O)c(O)c3c1C2=O [PSEUDONOCARDONE C] | > 50 µg/mL | > 50 µg/mL | > 100 µM | > 50 µg/mL | > 100 µM | > 50 µg/mL |
| COc1cccc2c1C(=O)c1ccc3cc(C)cc(O[C@@H]4O[C@H](C(=O)O)[C@@H](O)[C@H](O)[C@H]4O)c3c1C2O (relative stereo) | > 50 µg/mL | > 50 µg/mL | 38 µM | > 50 µg/mL | > 100 µM | > 50 µg/mL |
| COC1=C(C(=O)O)[C@H](C)[C@@]23O[C@]24c2cc(O)c5c(c2N[C@H]3C#C/C=C\C#C[C@H]14)C(=O)c1c(O)ccc(O)c1C5=O [DYNEMICIN A] | 0.156 µg/mL (≈ 0.29 µM) | 0.313 µg/mL (≈ 0.582 µM) |  | 0.156 µg/mL (≈ 0.29 µM) |  | 0.00016 µg/mL (≈ 0.000298 µM) |
| COc1cccc2c1C(=O)c1ccc3cc(C)cc(O[C@@H]4O[C@H](C(=O)O)[C@@H](O)[C@H](O)[C@H]4O)c3c1C2=O [PSEUDONOCARDONE B] | > 50 µg/mL | > 50 µg/mL | 50 µM | > 50 µg/mL | > 100 µM | > 50 µg/mL |
| COc1cccc2c1C(=O)c1ccc3c(c1C2=O)C(=O)C[C@](C)(O)C3 | > 50 µg/mL | > 50 µg/mL | 18.5 µM | > 50 µg/mL | > 100 µM | 25 µg/mL (≈ 74.3 µM) |
